An excerpt weighted towards active compounds, which were near 3.1% of everything screened.
KCNQ1 act: potentiators or activators of KCNQ1 channel, primary screen, cell-based, thallium flux, high-throughput; AID 2648, 2010; B-score at 10 µM; CHO-K1 KCNQ1, thallium flux FluxOR fluorescence; hits give high values; 310,000 tested, 0.35% active;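 active = fluorescence ratio B-score, a plate-corrected score, at least three library SD, with initial intensity B-score within 5 SD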
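Assay system: CHO-K1 cells stably expressing KCNQ1; Medium: assay buffer with matched DMSO; Also added: K+/Tl+ depolarizing stimulus; Dosing: single dose; Timing: dye 90 min, compound 20 min, room temperature; Measured by: kinetic FluxOR thallium fluorescence, 10-s 1-Hz baseline, 110-s post-stimulus read; Read-out: peak-minus-minimum fluorescence over initial fluorescence, negative-control normalized, B-scored.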
KCNK9 block: KCNK9 potassium channel inhibitors, primary screen, HEK293 cells, thallium flux. Potassium channel subfamily K member 9 (Homo sapiens), Q9NPC2. FluxOR thallium flux fluorescence; hits give low values. B-score at 10 µM. 310,000 tested, 1.2% active. AID 488922, 2010;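 active = ratio B-score over 3 SD below the library mean, with starting fluorescence within 5 SD of its mean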;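 note: negative B-score means less thallium flux so channel inhibition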
KCNQ1 block: inhibitors of human KCNQ1 channel, primary screen, cell-based, thallium flux, high-throughput; Potassium voltage-gated channel subfamily KQT member 1 (Homo sapiens), P51787; CHO-K1 KCNQ1, FluxOR thallium flux fluorescence; hits give high values; B-score at 10 µM; 310,000 tested, 1.3% active;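 active = compounds whose thallium flux B-score, printed positive for inhibition, exceeds three library SD while starting fluorescence stays within three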;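 note: channel opened by potassium depolarization with thallium stimulus after 20 min compound exposure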
KCNK3 block: human KCNK3 channel inhibitors, primary screen, CHO cells, FluxOR thallium flux, B-score; FluxOR fluorescence; hits give low values; B-score at 10 µM; 340,000 tested, 0.84% active; AID 602410, 2012;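 active = B-score under library mean minus 4 SD, starting fluorescence ratio at most library mean plus 5 SD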;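 note: more negative B-score means stronger inhibition of thallium flux through KCNK3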
hERG rescue: hERG rescue from dofetilide block, primary screen, cell-based, CHO-hERG, FluxOR thallium flux, dofetilide IC70. Voltage-gated inwardly rectifying potassium channel KCNH2 (Homo sapiens), Q12809. dofetilide IC70 present. activation (rescue from dofetilide block), less the hit threshold, % at 10 µM. 310,000 tested, 0.51% active;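 active = activation above the mean of controls blocked by dofetilide plus 5 SD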;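 note: thallium influx through hERG after potassium depolarization seen as dye fluorescence rise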
KCNK9 inh conf: KCNK9 potassium channel inhibitors, confirmation, HEK293 cells, thallium flux, duplicate | shares compounds with KCNK9 block | FluxOR thallium flux fluorescence | inhibition, % at 10 µM | 4,900 tested, 43% active | AID 492992, 2010;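 active = thallium signal inhibited by more than 5 SD of the compound-free buffer control wells, on both duplicate plates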;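 note: 0% = assay buffer control wells without compound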
Kir2-1 spec: mouse Kir2.1 channel inhibition, confirmation, selectivity assay for KCNK9 modulator project, cell-based, HEK293, thallium flux | 4,900 tested, 4% active | AID 492993, 2010 | Kir2.1 cells, FluxOR thallium flux fluorescence | inhibition, % at 10 µM | shares compounds with KCNK9 block;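 active = thallium signal drop more than 5 SD beyond the mean of the no-compound control wells, seen in both duplicate plates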;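 note: signal is fluorescence rise after thallium addition divided by baseline fluorescence; plate controls were assay buffer only for no effect and full block by chlorpromazine control for full effect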
Target sequence (P35561 whole entry, looked up): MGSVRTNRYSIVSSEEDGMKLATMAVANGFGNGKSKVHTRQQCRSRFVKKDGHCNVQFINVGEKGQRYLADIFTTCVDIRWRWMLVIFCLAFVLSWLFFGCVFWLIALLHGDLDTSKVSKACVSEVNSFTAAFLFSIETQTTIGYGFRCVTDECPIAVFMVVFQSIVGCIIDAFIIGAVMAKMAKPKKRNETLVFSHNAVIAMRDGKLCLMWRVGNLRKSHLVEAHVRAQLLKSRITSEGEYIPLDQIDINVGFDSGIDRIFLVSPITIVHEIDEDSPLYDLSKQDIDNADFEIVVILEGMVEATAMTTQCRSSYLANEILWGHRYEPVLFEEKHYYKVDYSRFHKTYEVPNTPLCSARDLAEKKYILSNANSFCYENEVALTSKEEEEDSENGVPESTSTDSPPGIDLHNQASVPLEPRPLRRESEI
KCNK9 uninduced: thallium flux in non-induced HEK293 cells, confirmation, counter-screen for KCNK9 inhibitor project, cell-based, second counter screen, non-induced KCNK9-HEK293. FluxOR thallium flux. shares compounds with KCNK9 block. inhibition, % at 10 µM. 4,900 tested, 40% active;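 active = thallium signal drop beyond 5 SD of the untreated control mean, on both duplicate plates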;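 note: plate controls were buffer only IC0 wells for no effect and SID17386958 at its maximal inhibitory level for full effect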
Active calls of the source: *.

What do the screens show for `CN(c1ccccc1)c1nc(N)c([N+](=O)[O-])c(Nc2ccc(F)cc2)n1`?
KCNQ1 act: inactive; KCNK9 block: inactive; KCNQ1 block: inactive; KCNK3 block: inactive; hERG rescue: -11

How did CC(=O)Nc1ccc(SCC(=O)c2cc(C)n(C)c2C)cc1 do in these assays?
KCNQ1 act: inactive; KCNK9 block: inactive; KCNQ1 block: inactive; KCNK3 block: inactive; hERG rescue: -13

Results for CC(=O)Oc1c(S(=O)(=O)c2ccc(C)cc2)c(C)nn1C(C)(C)C ?
KCNQ1 act: inactive; KCNK9 block: inactive; KCNQ1 block: inactive; KCNK3 block: inactive; hERG rescue: -15

Results for Cc1ccc(C)c(N2CCN(S(=O)(=O)c3c(C)noc3C)CC2)c1 ?
KCNQ1 act: inactive; KCNK9 block: inactive; KCNQ1 block: inactive; KCNK3 block: inactive; hERG rescue: -1; KCNK9 inh conf: inactive; Kir2-1 spec: inactive; KCNK9 uninduced: 28%*

How did Cc1c(C(=O)N2CCN(C(c3ccccc3)c3ccccc3)CC2)oc2ccccc12 do in these assays?
KCNK3 block: inactive

What do the screens show for `NC(=S)n1[nH]c(-c2ccc([N+](=O)[O-])cc2)c(N=Nc2cccc(Cl)c2)c1=O`?
KCNQ1 act: 8*; KCNK9 block: inactive; KCNQ1 block: inactive; KCNK3 block: inactive; hERG rescue: -10; KCNK9 inh conf: inactive; Kir2-1 spec: inactive; KCNK9 uninduced: inactive

Results for O=C(Oc1cccc(C(=S)N2CCOCC2)c1)c1ccc([N+](=O)[O-])cc1 ?
KCNQ1 act: inactive; KCNK9 block: inactive; KCNQ1 block: inactive; KCNK3 block: inactive; hERG rescue: -2

Results for O=C(CN1CCN(c2ccc(O)cc2)CC1)Nc1ccc(S(=O)(=O)N2CCCC2)cc1 ?
KCNK3 block: inactive

Results for COc1ccc(OCc2cc(C(=O)N3CCN(C4CCCC4)CC3)no2)c(Cl)c1 ?
KCNQ1 act: inactive; KCNK9 block: inactive; KCNQ1 block: inactive; KCNK3 block: inactive; hERG rescue: -14; KCNK9 inh conf: inactive; Kir2-1 spec: inactive; KCNK9 uninduced: inactive

How did COc1ccccc1CN1CCNC(=O)C1CC(=O)N(C)Cc1ccon1 (stereo not drawn) do in these assays?
KCNQ1 act: inactive; KCNK9 block: inactive; KCNQ1 block: inactive; KCNK3 block: inactive; hERG rescue: -6

Results for CCOc1cccc(-c2c(C(=O)N/N=C/c3c(F)cccc3Cl)nnn2-c2nonc2N)c1 ?
KCNQ1 act: inactive; KCNK9 block: -9.4*; KCNQ1 block: inactive; KCNK3 block: inactive; hERG rescue: -10; KCNK9 inh conf: inactive; Kir2-1 spec: inactive; KCNK9 uninduced: inactive

What do the screens show for `COc1ccc(Cl)cc1NC(=O)c1cccc([N+](=O)[O-])c1O`?
KCNK3 block: inactive

How did COc1c(C)cc(C(=O)C2CCCN(C(=O)c3cccc(F)c3)C2)cc1C (stereo not drawn) do in these assays?
KCNQ1 act: inactive; KCNK9 block: inactive; KCNQ1 block: inactive; KCNK3 block: inactive; hERG rescue: -7; KCNK9 inh conf: inactive; Kir2-1 spec: inactive; KCNK9 uninduced: inactive

What do the screens show for `N#Cc1c(-c2ccc(Cl)cc2)ccnc1N1CCOCC1`?
KCNQ1 act: inactive; KCNK9 block: inactive; KCNQ1 block: inactive; KCNK3 block: inactive; hERG rescue: -17

Results for COc1ccc(N(CC(=O)N/N=C/c2cccnc2)S(=O)(=O)c2ccc(C)cc2)cc1OC ?
KCNQ1 act: inactive; KCNK9 block: inactive; KCNQ1 block: inactive; KCNK3 block: inactive; hERG rescue: -10

How did C=C(C)C1CC=C(CN2CCN(Cc3ccccc3)CC2)CC1 (stereo not drawn) do in these assays?
KCNQ1 act: inactive; KCNK9 block: inactive; KCNQ1 block: inactive; KCNK3 block: inactive; hERG rescue: -5; KCNK9 inh conf: inactive; Kir2-1 spec: inactive; KCNK9 uninduced: inactive

What do the screens show for `Cc1noc(N)c1C(=O)Nc1ccccc1F`?
KCNQ1 act: inactive; KCNK9 block: -9.5*; KCNQ1 block: inactive; KCNK3 block: inactive; hERG rescue: -6; KCNK9 inh conf: inactive; Kir2-1 spec: inactive; KCNK9 uninduced: inactive

Results for CCn1cnc2c1c(=O)n(Cc1csc(-c3ccccc3)n1)c(=O)n2Cc1ccccc1 ?
KCNQ1 act: inactive; KCNK9 block: inactive; KCNQ1 block: inactive; KCNK3 block: inactive; hERG rescue: -11; KCNK9 inh conf: inactive; Kir2-1 spec: inactive; KCNK9 uninduced: inactive

How did Cc1ccc(OCc2cc(C(=O)N3CCC(c4ccccc4Cl)C3)no2)cc1C (stereo not drawn) do in these assays?
KCNQ1 act: inactive; KCNK9 block: inactive; KCNQ1 block: inactive; KCNK3 block: inactive; hERG rescue: -5; KCNK9 inh conf: inactive; Kir2-1 spec: inactive; KCNK9 uninduced: inactive

Results for Cc1ccc(NCCCn2ccc(NC(=O)OCc3ccccc3)nc2=O)cc1C ?
KCNK3 block: inactive

Results for CN(CCc1ccccc1)C(=O)c1cc(COc2ccc(F)cc2Cl)on1 ?
KCNQ1 act: inactive; KCNK9 block: inactive; KCNQ1 block: inactive; KCNK3 block: inactive; hERG rescue: -8; KCNK9 inh conf: inactive; Kir2-1 spec: inactive; KCNK9 uninduced: inactive

How did COc1ccccc1N1CCN(C2CCCN(C(=O)c3cccc(-c4ccco4)c3)C2)CC1 (stereo not drawn) do in these assays?
KCNQ1 act: inactive; KCNK9 block: inactive; KCNQ1 block: inactive; KCNK3 block: inactive; hERG rescue: -15; KCNK9 inh conf: inactive; Kir2-1 spec: inactive; KCNK9 uninduced: inactive
